In ChEMBL document CHEMBL1287656, “New octahydroquinazoline derivatives: synthesis and hypotensive activity” (Eur J Med Chem, 2010):
The source made the active and inactive calls. The calls are words filed in the database; no cut-off is given here.

What was measured:
Rattus norvegicus [1] = assay: Hypotensive activity in anaesthetized albino rat assessed as change in diastolic arterial blood pressure at 5 mg/kg, ip up to 60 mins; type: functional, organism-based; design: dose 5 mg/kg
How it was run: (§1)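 Male adult albino rats (groups of 6) anaesthetised with urethane 1.75–2.0 g/Kg i.p. Test agent given i.p. at 5 mg/Kg, dissolved in tween 80 and diluted 1:3 with distilled water. A solvent-treated group served as control. Arterial pressure was recorded via a cannula and pressure transducer on a chart oscillograph at 5, 15, 30 and 60 min. Statistics by one-way ANOVA or unpaired t test.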

Rattus norvegicus [2] = assay: Hypotensive activity in anaesthetized albino rat assessed as change in systolic arterial blood pressure at 5 mg/kg, ip up to 60 mins; type: functional, organism-based; design: dose 5 mg/kg; how it was run: as §1
Rattus norvegicus [3] = assay: Hypotensive activity in anaesthetized albino rat assessed as change in systolic arterial blood pressure at 5 mg/kg, ip after 60 mins relative to control; conditions: route intraperitoneal
Rattus norvegicus [4] = assay: Hypotensive activity in anaesthetized albino rat assessed as change in systolic arterial blood pressure at 5 mg/kg, ip after 5 mins relative to control; type: functional; conditions: route intraperitoneal; how it was run: as §1
Rattus norvegicus [5] = assay: Toxicity in anaesthetized albino rat assessed as change in heart rate at 5 mg/kg, ip after 5 mins relative to control; type: organism-based; design: dose 5 mg/kg, route intraperitoneal; conditions: in vivo
How it was run: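 Urethane-anaesthetised (1.75–2.0 g/Kg i.p.) male albino rats, 6 per group, received 5 mg/Kg i.p. in tween 80/distilled water (1:3); solvent-treated controls. Heart rate was taken from a lead II ECG at 5 min after injection (also 15, 30, 60 min). Analysed by ANOVA or unpaired t test.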

Rattus norvegicus [6] = assay: Hypotensive activity in anaesthetized albino rat assessed as change in diastolic arterial blood pressure at 5 mg/kg, ip after 15 mins relative to control; conditions: route intraperitoneal
Rattus norvegicus [7] = assay: Hypotensive activity in anaesthetized albino rat assessed as change in systolic arterial blood pressure at 5 mg/kg, ip after 15 mins relative to control; conditions: route intraperitoneal
Rattus norvegicus [8] = assay: Toxicity in anaesthetized albino rat assessed as change in heart rate at 30 mg/kg, ip after 5 mins relative to control; type: organism-based; design: dose 30 mg/kg, route intraperitoneal; conditions: in vivo
Rattus norvegicus [9] = assay: Hypotensive activity in anaesthetized albino rat assessed as reduction of adrenaline-induced increase in diastolic arterial blood pressure at 3 ug/kg, iv administered 30 mins before adrenaline challenge measured after 1 hr relative to control; type: functional; design: scale not given: the % may be the effect or the level left
How it was run: (§2)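 Anaesthetised male albino rats (urethane 1.75–2.0 g/Kg i.p.; n=6 per group). Adrenaline (3/Kg i.v.) pressor response was recorded alone, 30 min before i.p. injection of the test agent (5 mg/Kg in tween 80/water). The adrenaline challenge was repeated 30 min and 1 h after dosing. Systolic and diastolic pressure were recorded via a cannulated artery and transducer.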

Rattus norvegicus [10] = assay: Hypotensive activity in anaesthetized albino rat assessed as change in diastolic arterial blood pressure at 5 mg/kg, ip after 30 mins relative to control; conditions: route intraperitoneal
Rattus norvegicus [11] = assay: Toxicity in anaesthetized albino rat assessed as change in heart rate at 15 mg/kg, ip after 5 mins relative to control; type: organism-based; design: dose 15 mg/kg, route intraperitoneal; conditions: in vivo
Rattus norvegicus [12] = assay: Hypotensive activity in anaesthetized albino rat assessed as change in diastolic arterial blood pressure at 60 mg/kg, ip after 5 mins relative to control; type: functional; conditions: route intraperitoneal
Rattus norvegicus [13] = assay: Hypotensive activity in anaesthetized albino rat assessed as reduction of adrenaline-induced increase in systolic arterial blood pressure at 3 ug/kg, iv administered 30 mins before adrenaline challenge measured after 1 hr relative to control; type: functional; design: scale not given: the % may be the effect or the level left; how it was run: as §2
Rattus norvegicus [14] = assay: Hypotensive activity in anaesthetized albino rat assessed as change in diastolic arterial blood pressure at 5 mg/kg, ip after 5 mins relative to control; type: functional; conditions: route intraperitoneal; how it was run: as §1
Rattus norvegicus [15] = assay: Hypotensive activity in anaesthetized albino rat assessed as reduction of adrenaline-induced increase in diastolic arterial blood pressure at 3 ug/kg, iv administered 30 mins before adrenaline challenge measured after 30 mins relative to control; type: functional; design: scale not given: the % may be the effect or the level left; how it was run: as §2
Rattus norvegicus [16] = assay: Hypotensive activity in anaesthetized albino rat assessed as reduction of adrenaline-induced increase in systolic arterial blood pressure at […], iv administered 30 mins before adrenaline challenge measured after 30 mins relative to control; type: functional; design: scale not given: the % may be the effect or the level left; how it was run: as §2
Rattus norvegicus [17] = assay: Toxicity in anaesthetized albino rat assessed as change in heart rate at 60 mg/kg, ip after 5 mins relative to control; type: organism-based; design: dose 60 mg/kg, route intraperitoneal; conditions: in vivo
Rattus norvegicus [18] = assay: Hypotensive activity in anaesthetized albino rat assessed as change in diastolic arterial blood pressure at 5 mg/kg, ip; conditions: TDE = time-dependent effect
Rattus norvegicus [19] = assay: Hypotensive activity in anaesthetized albino rat assessed as change in systolic arterial blood pressure at 15 mg/kg, ip; type: functional, organism-based; design: dose 15 mg/kg; conditions: TDE = time-dependent effect

SMILES | Activity (Rattus norvegicus [1]) | Activity (Rattus norvegicus [2]) | Activity (Rattus norvegicus [3]) | Activity (Rattus norvegicus [4]) | Activity (Rattus norvegicus [5]) | Activity (Rattus norvegicus [6]) | Activity (Rattus norvegicus [7]) | Activity (Rattus norvegicus [8]) | Activity (Rattus norvegicus [9]) | Activity (Rattus norvegicus [10]) | Activity (Rattus norvegicus [11]) | Activity (Rattus norvegicus [12]) | Activity (Rattus norvegicus [13]) | Activity (Rattus norvegicus [14]) | Activity (Rattus norvegicus [15]) | Activity (Rattus norvegicus [16]) | Activity (Rattus norvegicus [17]) | Activity (Rattus norvegicus [18]) | Activity (Rattus norvegicus [19])
CC1(C)CC(=O)C2=C(C1)N(c1ccc(Cl)cc1)CN(c1ccc(OCC(=O)N/N=C/c3ccc(Cl)cc3Cl)cc1)C2 | inactive | inactive | – | – | – | – | – | – | – | – | – | – | – | – | – | – | – | – | –
CC1(C)CC(=O)C2=C(C1)N(c1ccc(Cl)cc1)CN(c1ccc(OCC(=O)N/N=C/c3ccc([N+](=O)[O-])cc3)cc1)C2 | – | – | -26.5% | -13% | 0% | -25% | -17% | -2.1% | -9% | -31.25% | -2.1% | -31.25% | -5% | -12.5% | -9% | -10% | -6.2% | – | –
CC1(C)CC(=O)C2=C(C1)N(c1ccc(Cl)cc1)CN(c1ccccc1F)C2 | inactive | inactive | – | – | – | – | – | – | – | – | – | – | – | – | – | – | – | – | –
CC1(C)CC(=O)C2=C(C1)N(c1ccc(Cl)cc1)CN(c1ccc(F)cc1)C2 | inactive | inactive | – | – | – | – | – | – | – | – | – | – | – | – | – | – | – | – | –
CC1(C)CC(=O)C2=C(C1)N(c1ccc(Cl)cc1)CN(c1ccc(OCC(=O)N/N=C/c3ccc(Br)cc3)cc1)C2 | inactive | inactive | – | – | – | – | – | – | – | – | – | – | – | – | – | – | – | – | –
CC1(C)CC(=O)C2=C(C1)N(c1ccc(Cl)cc1)CN(c1ccc(OCC(=O)N/N=C/c3ccc(Cl)cc3)cc1)C2 | inactive | inactive | – | – | – | – | – | – | – | – | – | – | – | – | – | – | – | – | –
CC1(C)CC(=O)C2=C(C1)N(c1ccc(Cl)cc1)CN(c1ccc(OCC(=O)NN)cc1)C2 | inactive | inactive | – | – | – | – | – | – | – | – | – | – | – | – | – | – | – | – | –
Cc1ccc(/C=N/NC(=O)COc2ccc(N3CC4=C(CC(C)(C)CC4=O)N(c4ccc(Cl)cc4)C3)cc2)cc1 | – | – | -39.3% | -17.8% | -2% | -25% | -21.4% | -6.3% | -28.5% | -29.16% | -5% | -37.5% | -22% | -25% | -19% | -11% | -6.3% | – | –
COc1cc2nc(N3CCN(C(=O)c4ccco4)CC3)nc(N)c2cc1OC [PRAZOSIN] | – | – | -33.3% | -20.8% | 30% | -22.22% | -29.2% | 16% | 0% | -27.7% | 26% | -38.8% | 0% | -22.22% | -8% | -11% | -5.1% | – | –
CC1(C)CC(=O)C2=C(C1)N(c1ccc(Cl)cc1)CN(c1ccc(O)cc1)C2 | – | – | -3% | 0% | 0% | 0% | 0% | 0% | 16% | 0% | 0% | -5% | 17% | 0% | 10% | 17% | – | – | –
CC1(C)CC(=O)C2=C(C1)N(c1ccc(Cl)cc1)CN(c1ccc(Cl)cc1)C2 | – | – | 32.4% | 17.8% | 0% | 25% | 23% | 6% | – | 28% | 0% | 28% | – | 18.2% | – | – | 6% | tde | tde
CC1(C)CC(=O)C2=C(C1)N(c1ccc(Cl)cc1)CN(c1ccc(OCC(=O)N/N=C/c3cccc([N+](=O)[O-])c3)cc1)C2 | inactive | inactive | – | – | – | – | – | – | – | – | – | – | – | – | – | – | – | – | –
CCOC(=O)COc1ccc(N2CC3=C(CC(C)(C)CC3=O)N(c3ccc(Cl)cc3)C2)cc1 | inactive | inactive | – | – | – | – | – | – | – | – | – | – | – | – | – | – | – | – | –
COc1cccc(/C=N/NC(=O)COc2ccc(N3CC4=C(CC(C)(C)CC4=O)N(c4ccc(Cl)cc4)C3)cc2)c1 | inactive | inactive | – | – | – | – | – | – | – | – | – | – | – | – | – | – | – | – | –
Cc1ccc(N2CC3=C(CC(C)(C)CC3=O)N(c3ccc(Cl)cc3)C2)cc1 | – | – | -6% | 0% | 0% | 0% | 0% | 0% | 0% | -6.25% | 0% | -18.7% | 0% | 0% | -8% | -11% | 0% | tde | tde
CC1(C)CC(=O)C2=C(C1)N(c1ccc(Cl)cc1)CN(c1ccc(OCC(=O)N/N=C/c3ccccc3Cl)cc1)C2 | inactive | inactive | – | – | – | – | – | – | – | – | – | – | – | – | – | – | – | – | –
CC1(C)CC(=O)C2=C(C1)N(c1ccc(Cl)cc1)CN(c1ccccc1)C2 | – | – | -6% | 0% | 0% | 0% | 0% | 6.25% | 0% | -7.7% | 0% | -7.7% | 0% | 0% | -9% | -7% | 12% | tde | tde
CC1(C)CC(=O)C2=C(C1)N(c1ccc(Cl)cc1)CN(c1ccc(Br)cc1)C2 | inactive | inactive | – | – | – | – | – | – | – | – | – | – | – | – | – | – | – | – | –
COc1ccc(/C=N/NC(=O)COc2ccc(N3CC4=C(CC(C)(C)CC4=O)N(c4ccc(Cl)cc4)C3)cc2)cc1 | inactive | inactive | – | – | – | – | – | – | – | – | – | – | – | – | – | – | – | – | –
CC1(C)CC(=O)C2=C(C1)N(c1ccc(Cl)cc1)CN(c1ccc(OCC(=O)N/N=C/c3ccccc3)cc1)C2 | – | – | -13% | -19% | 0% | -10% | -13% | 0% | -7% | -15% | -4% | -20% | -7% | -10% | -6% | -7% | 0% | – | –
CC1(C)CC(=O)C2=C(C1)N(c1ccc(Cl)cc1)CN(c1ccc(OCC(=O)N/N=C/c3cccc(Br)c3)cc1)C2 | inactive | inactive | – | – | – | – | – | – | – | – | – | – | – | – | – | – | – | – | –
